Experimental data reported in ChEMBL document CHEMBL1932946, “Design, synthesis and anticonvulsant evaluation of novel N-(4-substituted phenyl)-2-[4-(substituted) benzylidene]-hydrazinecarbothio amides” (Eur J Med Chem, 2012).
Active and inactive are the calls of the source. The calls are words filed in the database; no cut-off is given here.

How the values were obtained:
[1] = Neurotoxicity in ip dosed albino CF-1 mouse assessed as minimum motor impairment after 0.5 hrs by rotarod test; type: toxicity, organism-based; conditions: in vivo
Mus musculus [2] = test: Neurotoxicity in albino CF-1 mouse assessed as minimum motor impairment at 300 mg/kg, ip after 0.5 hrs by rotarod test; type: toxicity, organism-based; set-up: dose 300 mg/kg, route intraperitoneal; conditions: in vivo
Outline: (§1)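 Minimal motor impairment assessed in male CF-1 albino mice (18–25 g) at 0.5 and 4 h after i.p. doses of 30, 100 and 300 mg/kg, given in 0.5% methyl cellulose. Minimum dose toxic in half or more of mice recorded.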

Mus musculus [3] = test: Neurotoxicity in albino CF-1 mouse assessed as minimum motor impairment at 300 mg/kg, ip after 4 hrs by rotarod test; type: toxicity, organism-based; set-up: dose 300 mg/kg, route intraperitoneal; conditions: in vivo; outline: as §1
Mus musculus [4] = test: Anticonvulsant activity in albino CF-1 mouse assessed as protection against 6 Hz psychomotor seizure at 100 mg/kg, ip after 0.25 hrs by minimal clonic seizure test; type: functional; conditions: route intraperitoneal
Outline: (§2)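 Male CF-1 albino mice (18–25 g) given compound i.p., suspended in 0.5% methyl cellulose, 100 mg/kg in screen. Four mice per time point challenged at 0.25, 0.5, 1.0, 2.0 and 4.0 h via corneal electrodes (32 mA, 3 s, 6 Hz). Protection = absence of psychomotor seizure (minimal clonic phase, automatistic behaviours). Scored as animals protected/tested.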

Mus musculus [5] = test: Anticonvulsant activity in albino CF-1 mouse assessed as protection against 6 Hz psychomotor seizure at 100 mg/kg, ip after 0.5 hrs by minimal clonic seizure test; type: functional; conditions: route intraperitoneal; outline: as §2
Mus musculus [6] = test: Anticonvulsant activity in albino CF-1 mouse assessed as protection against 6 Hz psychomotor seizure at 100 mg/kg, ip after 1 hr by minimal clonic seizure test; type: functional; outline: as §2
Mus musculus [7] = test: Anticonvulsant activity in albino CF-1 mouse assessed as protection against 6 Hz psychomotor seizure at 100 mg/kg, ip after 2 hrs by minimal clonic seizure test; type: functional; outline: as §2
Mus musculus [8] = test: Anticonvulsant activity in albino CF-1 mouse assessed as protection against 6 Hz psychomotor seizure at 100 mg/kg, ip after 4 hrs by minimal clonic seizure test; type: functional, organism-based; set-up: dose 100 mg/kg; outline: as §2
Mus musculus [9] = test: Anticonvulsant activity in ip dosed albino CF-1 mouse assessed as protection against 6 Hz psychomotor seizure after 0.5 hrs by minimal clonic seizure test; type: functional; conditions: albino CF-1, ip; outline: as §2
Mus musculus [10] = species: Mus musculus; test: Protective index, ratio of TD50 for albino CF-1 mouse to ED50 for albino CF-1 mouse by 6 Hz psychomotor seizure test; type: functional
[11] = Neuroprotective activity in hippocampal slice assessed as protection against kainic acid-induced cell death using propidium iodide staining; type: functional, tissue-based; conditions: Hippocampus
Outline: (§3)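 Qualitative primary screen on organotypic hippocampal slice cultures. Cell death induced by NMDA or kainic acid, with or without test compound. Propidium iodide present in all wells; PI fluorescence intensity taken as proportional to cell death.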

[12] = Octanol-phosphate buffer partition coefficient, log P of the compound at 5 mg after 24 hrs by UV spectroscopic analysis; type: physicochemical
Outline: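 5 mg compound added to 10 mL octanol plus 10 mL phosphate buffer in a stoppered tube. Mixture shaken mechanically 24 h at room temperature, then left 6 h in a separating funnel to equilibrate.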

[13] = Neuroprotective activity in hippocampal slice assessed as protection against NMDA-induced cell death using propidium iodide staining; type: functional, tissue-based; conditions: Hippocampus; outline: as §3
Mus musculus [14] = test: Anticonvulsant activity in albino CF-1 mouse assessed as protection against maximal electroshock-induced seizures at 300 mg/kg, ip after 0.5 hrs; type: functional, organism-based; set-up: dose 300 mg/kg
Outline: (§4)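 Male CF-1 albino mice (18–25 g) dosed i.p. at 30, 100 and 300 mg/kg as suspension in 0.5% methyl cellulose. 60 Hz alternating current, 50 mA, delivered 0.2 s via corneal electrodes primed with 0.5% tetracaine HCl electrolyte. Protection = abolition of hind limb tonic extensor component. Value reported is the minimum dose active in half or more of mice.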

Mus musculus [15] = test: Anticonvulsant activity in albino CF-1 mouse assessed as protection against maximal electroshock-induced seizures at 300 mg/kg, ip after 2 hrs; type: functional, organism-based; set-up: dose 300 mg/kg; outline: as §4
Mus musculus [16] = test: Anticonvulsant activity in albino CF-1 mouse assessed as protection against maximal electroshock-induced seizures at 300 mg/kg, ip after 4 hrs; type: functional, organism-based; set-up: dose 300 mg/kg; outline: as §4
Mus musculus [17] = test: Anticonvulsant activity in ip dosed albino CF-1 mouse assessed as protection against subcutaneous metrazol-induced seizures after 0.5 hrs; type: functional; conditions: albino CF-1, 0.5 h, read-out: MED
Outline: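 Male CF-1 mice (18–25 g) were given compound i.p. at 30, 100 or 300 mg/kg, suspended in 0.5% methyl cellulose. Metrazol was injected subcutaneously into a loose skin fold at the neck midline, at the dose that induces convulsions in 97% of animals. Mice were isolated and watched for 30 min for absence of seizure. The value reported is the minimum dose active in half or more of mice.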

Mus musculus [18] = test: Anticonvulsant activity in albino CF-1 mouse assessed as protection against subcutaneous metrazol-induced seizure at 300 mg/kg, ip after 4 hrs; type: functional, organism-based; set-up: dose 300 mg/kg
Outline: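 Mice (male CF-1 albino, 18–25 g) pretreated i.p. with 30, 100 or 300 mg/kg in 0.5% methyl cellulose. Metrazol, at a dose convulsing 97% of animals, injected subcutaneously into the loose skin fold at the midline of the neck. Animals isolated and watched for 30 min for absence of seizure. Minimum dose active in half or more of mice recorded.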

| logP at 24 h [12] | SMILES | TD50 at 0.5 h [1] | Activity (Mus musculus [2]) | Activity (Mus musculus [3]) | Activity (Mus musculus [4]) | Activity (Mus musculus [5]) | Activity (Mus musculus [6]) | Activity (Mus musculus [7]) | Activity (Mus musculus [8]) | ED50 (Mus musculus [9]) | Ratio TD50/ED50 (Mus musculus [10]) | Activity [11] | Activity [13] | Activity (Mus musculus [14]) | Activity (Mus musculus [15]) | Activity (Mus musculus [16]) | minimal effective dose (Mus musculus [17]) | Activity (Mus musculus [18]) |
| --- | --- | --- | --- | --- | --- | --- | --- | --- | --- | --- | --- | --- | --- | --- | --- | --- | --- | --- |
| 5.78 | Fc1ccc(NC(=S)N/N=C/c2ccc(Oc3ccc(Cl)cc3)cc2)cc1 | > 500 mg/kg | Non-toxic | Non-toxic | 75% | 100% | Active | Active | Active | > 200 mg/kg | >2.5 | inactive | inactive | – | – | – | – | – |
| – | CCCC(CCC)C(=O)[O-].[Na+] [VALPROATE SODIUM] | – | Non-toxic | Non-toxic | – | – | – | – | – | – | – | – | – | inactive | inactive | inactive | 300 mg/kg | inactive |
